Measurements taken from PubChem BioAssay AID1229 (Sanford-Burnham Center for Chemical Genomics, 2008).
The whole screen tested about 190,000 compounds, of which about 10 (0.005%) were called active. The sample holds actives, similar compounds and a random draw of the others, so the mix is not that of the screen. A number with no mark means an inactive call.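 Rule for the calls: active = diaphorase activity raised at least twofold by the compound at 20 µM; inactive = activation factor below 2.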

Assay: compounds boosting diaphorase resazurin reduction – biochemical, uHTS, resorufin fluorescence, counter-screen for diaphorase-coupled primary assays, primary screen (AID 1229)
Conditions: Diaphorase/resazurin coupled assay, 16 min, at 20 µM, active compounds read high, 1 = vehicle wells, 0 = NADH-free wells
Outline: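 Assay system: bacterial diaphorase enzyme (C. kluyveri) / Input: enzyme 0.07 U/mL final / Medium: 50 mM HEPES pH 7.4 with 4.542 mM MgCl2, 0.005% Tween 20 / Doses: single compound dose of 20 µM, 1% DMSO final / Incubation: 16 min enzyme reaction, ambient temperature / Signal: fluorescence, excitation 544 nm and emission 590 nm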
`CC1CN(S(=O)(=O)c2ccc(C(=O)NN3CCN(C)CC3)cc2)CC(C)O1` (stereo not drawn) gave an activation factor of 0.9.
For `O=[N+]([O-])c1ccccc1SNc1ccccn1`, the activation factor was 0.8.
In the case of `CCSc1nc(C)c(CCOc2cccc(C)c2)c(=O)[nH]1`, the activation factor is reported as 1.
With `CCC1S/C(=N/N=C/c2ccco2)NC1=O` (stereo not drawn) the activation factor was 0.9.
`CCCOc1ccc(NC(=O)CC2C(=O)N(C)C(=S)N2Cc2ccc3c(c2)OCO3)cc1` (stereo not drawn) gave an activation factor of 0.8.
Work on `COc1ccc(NS(=O)(=O)c2cc(NC(=O)C3CCCCC3)ccc2N2CCOCC2)cc1` yielded an activation factor of 1.1.
`Cc1cc2c(C)nc(N/N=C/c3ccccc3)nc2o1` gave an activation factor of 0.9.
In the case of `COc1ccc(C(=O)O/N=C(\N)Cc2ccc(Cl)cc2Cl)cc1OC`, the activation factor is reported as 1.
With `O=C(Nc1ccccc1Cc1ccccc1)c1ccc2c(c1)SC1=NS(=O)(=O)CCN12` the activation factor was 0.9.
Molecule `CCN(CC)CCNC(=O)c1sc2ncn(CC(=O)Nc3ccc(C)c(Cl)c3)c(=O)c2c1C` has an activation factor of 0.9.
`CCOC(=O)C(NC(=O)CC(C)C)(Nc1sc2c(c1C(N)=O)CCCC2)C(F)(F)F` (stereo not drawn) showed an activation factor of 0.9.
With `CCO[C@H]1OC(C(=O)NCc2ccccc2)=C[C@@H](c2coc3ccccc3c2=O)[C@@H]1CCCO` the activation factor was 0.8.
`Cc1ccc(NC(=O)Nc2ccccc2)c(Br)c1` gave an activation factor of 0.9.
For `CNC(=O)COc1ccc(S(=O)(=O)Nc2ccccc2)cc1`, the activation factor was 0.8.
Molecule `COc1ccc(CNC(=O)CN2CCC(n3nnc4cc(F)ccc43)CC2)cc1` has an activation factor of 0.8.
`CCCNCc1cc(OCC)c(OCC(=O)Nc2ccccc2)cc1Br` gave an activation factor of 0.9.
For `COc1ccccc1C(=O)Nc1ccc(OCc2nnc3c4ccccc4c(C)nn23)cc1`, the activation factor was 0.8.
Work on `CCOc1ccc(OCc2cccc(C(=O)N(CC)CC)c2)cc1` yielded an activation factor of 0.8.
Work on `CN(C)S(=O)(=O)c1ccc(N2CCCC2=O)c([N+](=O)[O-])c1` yielded an activation factor of 0.9.
Molecule `CN(C)c1ccc(C2Nc3ccccc3C(=O)N2NS(=O)(=O)c2ccccc2)cc1` (stereo not drawn) has an activation factor of 0.9.
For `Cn1cnnc1Sc1ccc(CN2CCN(C3CCCC3)C(CCO)C2)o1` (stereo not drawn), the activation factor was 1.
Molecule `Cc1cc(C)n(-c2nnc(N3CCN(c4ccccc4)CC3)nn2)n1` has an activation factor of 0.9.
`Cc1cc(C)n2nc(SCC(N)=O)nc2n1` gave an activation factor of 1.
For `CNc1[nH]ncc1[N+](=O)[O-]`, the activation factor was 1.
For `COc1ccc(CN2CCN(Cc3cn(C)nc3-c3ccccc3)CC2CCO)c(C)c1C` (stereo not drawn), the activation factor was 1.
With `COC(=O)CSc1ccc2nnc(CCNS(=O)(=O)c3ccc(C)cc3)n2n1` the activation factor was 0.7.
With `Fc1cc(Br)ccc1NC(=S)Nc1cccnc1` the activation factor was 1.
Molecule `CCOC(=O)C/C(C)=N\Nc1ccc([N+](=O)[O-])cc1[N+](=O)[O-]` has an activation factor of 0.9.
`Cc1cc(NC(=O)CSc2nc3ccccc3n2CC(C)C)no1` showed an activation factor of 0.8.
Molecule `N/C(=N\OC(=O)CCc1ccccc1)c1cccnc1` has an activation factor of 1.
With `CN1CCNC(=O)C1CC(=O)N1CC=C(c2ccc(F)cc2)CC1` (stereo not drawn) the activation factor was 0.9.
Work on `COc1cccc(-n2nc(C(=O)N3CCN(Cc4ccccc4)CC3)c3ccccc3c2=O)c1` yielded an activation factor of 0.8.
`COc1cccc(-n2c(=S)[nH]c3c(oc4ccccc43)c2=O)c1` gave an activation factor of 0.3.
With `C[n+]1ccc(/C=C/c2c[nH]c3ccccc23)cc1` the activation factor was 1.
For `C#CCOCCOCCOCCNc1nc(N2CCN(C(=O)[C@H](CCCCN)n3cc([C@@H](N)C(C)CC)nn3)CC2)nc(N2CCN(C(=O)[C@H](Cc3ccc(O)cc3)n3cc([C@@H](N)C(C)CC)nn3)CC2)n1` (stereo partly drawn), the activation factor was 1.7.
`COC(=O)CC1=NN(c2ccccc2)C(=O)C1` showed an activation factor of 1.1.
Work on `S=C(Cc1ccc(Cl)cc1)N1CCOCC1` yielded an activation factor of 1.
`COCCN1C(=O)N[C@@H](c2ccccc2)C(C(=O)OC)=C1C` showed an activation factor of 1.
`O=C(Nc1ccc2c(c1)OCO2)c1sc2cc(Cl)ccc2c1Cl` gave an activation factor of 1.
With `CCOC(=O)C(CC)/C(C)=N\NC(=O)c1cccc(C)c1` (stereo not drawn) the activation factor was 0.9.
Molecule `CN(Cc1ccc2nsnc2c1)Cc1nc(Cc2cccc(F)c2)no1` has an activation factor of 0.8.
`O=S(=O)(Nc1cc(S(=O)(=O)N2CCOCC2)ccc1N1CCCC1)c1cccs1` gave an activation factor of 0.9.
With `COc1cc(C(=S)NCc2ccccc2)cc(Br)c1O` the activation factor was 1.
With `Cc1ccc(NN=Nc2nc3c([nH]2)c(=O)n(C)c(=O)n3C)cc1` the activation factor was 0.6.
Work on `COC(=O)CCc1sc(Nc2ccc(Br)cc2)nc1-c1ccc(OC)cc1` yielded an activation factor of 0.8.
`COc1ccc(C)cc1NC(=S)Nc1ccccc1SC` showed an activation factor of 1.
Work on `CCN(CC)CCNCc1ccc(OCc2ccc(Cl)nc2)c(OC)c1` yielded an activation factor of 1.1.
For `COc1ccc(/C=C(\C#N)C(=O)NCCCn2ccnc2)cc1`, the activation factor was 1.
For `O=S1(=O)CC/C(=N\Nc2ccc(F)cc2)c2ccsc21`, the activation factor was 0.9.
Molecule `Cc1cccc(-n2c(=O)c3c(C)c(C)sc3n(CC(N)=O)c2=O)c1` has an activation factor of 1.1.
In the case of `O=C(O)c1cccc(NC(=O)c2cc(-c3cccc(Cl)c3)nc3ccccc23)c1`, the activation factor is reported as 0.8.
Molecule `CC(C)(C)OC(=O)N/N=C/c1cn(-c2ccccc2)nc1-c1cccnc1` has an activation factor of 1.
Work on `COC(=O)C1=NNC2(c3ccc(C)cc3)C(=O)N(c3cccc(C)c3C)C(=O)C12` (stereo not drawn) yielded an activation factor of 0.9.
Work on `O=C1/C(=C/c2cccs2)CCC1C1CCCC1` (stereo not drawn) yielded an activation factor of 0.9.
For `O=C(CNC(=O)c1ccccc1)NCC(=O)OCC(=O)c1ccccc1`, the activation factor was 1.1.
Molecule `Cn1cnnc1SCc1nnc(-c2ccccc2Br)o1` has an activation factor of 1.
For `Cc1c(C2=CCN(S(=O)(=O)c3ccc(Cl)cc3)CC2)c2ccccc2n1C`, the activation factor was 0.9.
Work on `CC(=O)N(CN1C(=O)C2C3C=CC(C3)C2C1=O)c1cccc(Cl)c1` (stereo not drawn) yielded an activation factor of 1.1.
Work on `O=S(=O)(NC1CC1)c1ccc2c3c(cccc13)CC2` yielded an activation factor of 1.
For `Cc1cc(C)n(Cc2cnc(N3CCOCC3)s2)n1`, the activation factor was 1.
With `NC(N)=N/N=C/c1ccc(OCc2ccc(Cl)cc2Cl)cc1` the activation factor was 2.2 (active).
In the case of `O=C(/C(=C/c1cccc(Cl)c1)c1nc2ccccc2[nH]1)c1ccccc1`, the activation factor is reported as 0.9.
`Cc1ccc(/C(N)=N/OC(=O)COc2ccc(Cl)c(C)c2)cc1` showed an activation factor of 0.9.
